According to ChEMBL document CHEMBL2040794, “Synthesis and structure-activity analysis of new phosphonium salts with potent activity against African trypanosomes” (J Med Chem, 2012):

Legend:
[1] = system: Trypanosoma brucei rhodesiense; test: Antitrypanosomal activity against Trypanosoma brucei rhodesiense STIB900 infected in rat L6 cells after 72 hrs by alamar blue assay; type: functional, organism-based
L6 = test: Cytotoxicity against rat L6 cells after 72 hrs by alamar blue assay; type: cell-based
[2] = Selectivity index, ratio of EC50 for rat L6 cells to EC50 for Trypanosoma brucei rhodesiense STIB900; type: toxicity, cell-based; conditions: for selectivity ratio: L6 cells, read-out: Ratio EC50; for Ratio EC50: l6
Procedure, shortened: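 Ratio of EC₅₀ in L6 cells to EC₅₀ against T. b. rhodesiense STIB900, both from Alamar blue assays.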

[3] = system: Trypanosoma brucei brucei; test: Antitrypanosomal activity against wild type Trypanosoma brucei brucei Lister 427 after 3 days by alamar blue assay; type: functional, organism-based
Procedure, shortened: (§1)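 Bloodstream-form T. b. brucei (wild-type s427; TbAT1-KO, made from s427 by TbAT1 deletion; B48, selected from TbAT1-KO in vitro on pentamidine, lacking functional HAPT1). Cells were exposed to compound for 48 h, then resazurin (Alamar blue) was added for a further 24 h. A single fluorescence reading gave EC50.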

[4] = system: Trypanosoma brucei brucei; test: Antitrypanosomal activity against diminazene aceturate-resistant TbAT1 gene-deficient Trypanosoma brucei brucei AT1-KO after 3 days by alamar blue assay; type: functional, organism-based; procedure, shortened: as §1
[5] = system: Trypanosoma brucei brucei; test: Resistance factor, ratio of EC50 for diminazene aceturate-resistant TbAT1 gene-deficient Trypanosoma brucei brucei AT1-KO to EC50 for wild type Trypanosoma brucei brucei Lister 427; type: functional
Procedure, shortened: (§2)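 Resistance factor is the EC50 in the resistant line (TbAT1-KO or B48) divided by the EC50 in wild-type s427. […] Resistant and wild-type EC50s were compared by Student t-test.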

[6] = system: Trypanosoma brucei brucei; test: Antitrypanosomal activity against diminazene-, pentamidine-, and melaminophenyl arsenical-resistant HAPT1-deficient Trypanosoma brucei brucei B48 after 3 days by alamar blue assay; type: functional, organism-based; procedure, shortened: as §1
[7] = system: Trypanosoma brucei brucei; test: Resistance factor, ratio of EC50 for diminazene-, pentamidine-, and melaminophenyl arsenical-resistant HAPT1-deficient Trypanosoma brucei brucei B48 to EC50 for wild type Trypanosoma brucei brucei Lister 427; type: functional; procedure, shortened: as §2
[8] = Cytotoxicity against human HEK cells after 3 days by alamar blue assay; type: cell-based, HEK293
Procedure, shortened: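 Human embryonic kidney cells tested by resazurin (Alamar blue) assay: 48 h with compound, then 24 h more after dye addition, single reading; EC₅₀ derived.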

[9] = Selectivity index, ratio of EC50 for human HEK cells to EC50 for wild type Trypanosoma brucei brucei Lister 427; type: toxicity, cell-based, HEK293; conditions: for selectivity ratio: HEK cells, read-out: Ratio EC50; for Ratio EC50: hek293
Procedure, shortened: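 Ratio of EC₅₀ in HEK cells to EC₅₀ in wild-type T. b. brucei s427, both from resazurin assays.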

[10] = Trypanosoma brucei, STIB900, 72 h
[11] = Trypanosoma brucei, Lister 427, 72 h
[12] = Trypanosoma brucei, AT1-KO, 72 h

Row | Compound | EC50 [1, 10] [nM] | EC50 (L6; Rattus norvegicus, L6, 72 h) [nM] | selectivity ratio [2] | EC50 [3, 11] [nM] | EC50 [4, 12] [nM] | Ratio EC50 [5] | EC50 ([6]; Trypanosoma brucei, B48, 72 h) [nM] | Ratio EC50 [7] | EC50 ([8]; Homo sapiens, HEK293, 72 h) [nM] | selectivity ratio [9] | EC50 [1] [nM] | EC50 (L6; l6) [nM] | Ratio EC50 [2] | EC50 [3] [nM] | EC50 [4] [nM] | EC50 [6] [nM] | EC50 ([8]; hek293) [nM] | Ratio EC50 [9]
1 | Cc1ccc([P+](Cc2ccc(Oc3ccccc3)cc2)(c2ccc(C)cc2)c2ccc(C)cc2)cc1.[Br-] | 2 | 263 | 131 | 15 | 13 | 0.8 | 10 | 0.7 | 17600 | 1140 | – | – | – | – | – | – | – | –
2 | Cc1ccc([P+](Cc2ccc(Oc3ccc(C[P+](c4ccccc4)(c4ccccc4)c4ccc(C)cc4)cc3)cc2)(c2ccccc2)c2ccccc2)cc1.[Br-].[Br-] | 142 | 3340 | 23 | 82 | 77 | 0.9 | 64 | 0.8 | 240000 | 2930 | – | – | – | – | – | – | – | –
3 | O=C(c1ccc(C[P+](c2ccccc2)(c2ccccc2)c2ccccn2)cc1)c1ccc(C[P+](c2ccccc2)(c2ccccc2)c2ccccn2)cc1.[Br-].[Br-] | 607 | 14600 | 24 | 700 | 1430 | 2 | 1330 | 1.9 | > 300000 | > 400 | – | – | – | – | – | – | – | –
4 | [Br-].[Br-].c1ccc2c([P+](Cc3ccc(Oc4ccc(C[P+](c5cccc6ccccc56)(c5cccc6ccccc56)c5cccc6ccccc56)cc4)cc3)(c3cccc4ccccc34)c3cccc4ccccc34)cccc2c1 | 384 | 3450 | 9 | 160 | 140 | 0.9 | 128 | 0.8 | 114000 | 722 | – | – | – | – | – | – | – | –
5 | COc1ccccc1[P+](Cc1ccc(Oc2ccc(C[P+](c3ccccc3OC)(c3ccccc3OC)c3ccccc3OC)cc2)cc1)(c1ccccc1OC)c1ccccc1OC.[Br-].[Br-] | 153 | 1270 | 8 | 56 | 57 | 1 | 45 | 0.8 | 141000 | 2520 | – | – | – | – | – | – | – | –
6 | Cc1ccc([P+](Cc2ccc(C(=O)c3ccc(C[P+](c4ccc(C)cc4)(c4ccc(C)cc4)c4ccc(C)cc4)cc3)cc2)(c2ccc(C)cc2)c2ccc(C)cc2)cc1.[Cl-].[Cl-] | – | – | – | – | – | 0.7 | – | 0.8 | – | – | 84 | 1220 | 14.5 | 94 | 65 | 73 | 24000 | 254
7 | Cc1cccc([P+](Cc2ccc(Oc3ccccc3)cc2)(c2cccc(C)c2)c2cccc(C)c2)c1.[Br-] | 14 | 870 | 62 | 28 | 21 | 0.8 | 17 | 0.6 | 24500 | 876 | – | – | – | – | – | – | – | –
8 | Cc1ccc([P+](Cc2ccc(CCCc3ccc(C[P+](c4ccc(C)cc4)(c4ccc(C)cc4)c4ccc(C)cc4)cc3)cc2)(c2ccc(C)cc2)c2ccc(C)cc2)cc1.[Br-].[Br-] | 81 | 1800 | 22 | – | 49 | 1.7 | 53 | 1.8 | – | – | – | – | – | 29 | – | – | 25800 | 897
9 | CC(C)C[P+](Cc1ccc(Cc2ccc(C[P+](CC(C)C)(CC(C)C)CC(C)C)cc2)cc1)(CC(C)C)CC(C)C.[Br-].[Br-] | 326 | 45900 | 141 | 700 | 880 | 1.3 | 880 | 1.3 | > 300000 | > 429 | – | – | – | – | – | – | – | –
10 | Cc1ccc([P+](Cc2ccc(CCc3ccc(C[P+](c4ccc(C)cc4)(c4ccc(C)cc4)c4ccc(C)cc4)cc3)cc2)(c2ccc(C)cc2)c2ccc(C)cc2)cc1.[Cl-].[Cl-] | – | – | – | – | – | 0.5 | – | 0.8 | – | – | 50 | 1690 | 33.8 | 58 | 30 | 45 | 23300 | 404
11 | O=C(c1ccc(C[P+](Cc2ccccc2)(c2ccccc2)c2ccccc2)cc1)c1ccc(C[P+](Cc2ccccc2)(c2ccccc2)c2ccccc2)cc1.[Br-].[Br-] | 480 | 32000 | 67 | 810 | 1020 | 1.3 | 1030 | 1.3 | > 300000 | > 370 | – | – | – | – | – | – | – | –
12 | FC(F)(F)c1ccc([P+](Cc2ccc(Oc3ccc(C[P+](c4ccc(C(F)(F)F)cc4)(c4ccc(C(F)(F)F)cc4)c4ccc(C(F)(F)F)cc4)cc3)cc2)(c2ccc(C(F)(F)F)cc2)c2ccc(C(F)(F)F)cc2)cc1.[Br-].[Br-] | 5260 | 9930 | – | 240 | 320 | 1.3 | 280 | 1.2 | 174000 | 723 | – | – | – | – | – | – | – | –
13 | C[P+](C)(Cc1ccc(Cc2ccc(C[P+](C)(C)c3ccccc3)cc2)cc1)c1ccccc1.[Br-].[Br-] | 2590 | > 142000 | – | 5450 | 4600 | 0.8 | 3840 | 0.7 | > 300000 | > 55 | – | – | – | – | – | – | – | –
14 | CC[P+](CC)(CC)Cc1ccc(Oc2ccc(C[P+](CC)(CC)CC)cc2)cc1.[Br-].[Br-] | 31900 | 102000 | – | 36500 | 34900 | 1 | 36600 | 1 | > 300000 | > 8 | – | – | – | – | – | – | – | –
15 | CC[P+](CC)(Cc1ccc(C(=O)c2ccc(C[P+](CC)(CC)c3ccccc3)cc2)cc1)c1ccccc1.[Br-].[Br-] | 2900 | > 128000 | – | 8590 | 17800 | 2.1 | 15200 | 1.8 | > 300000 | > 35 | – | – | – | – | – | – | – | –
16 | CC[P+](CC)(CC)Cc1ccc(Cc2ccc(C[P+](CC)(CC)CC)cc2)cc1.[Br-].[Br-] | 18700 | 48300 | – | 21500 | 18500 | 0.9 | 19300 | 0.9 | > 300000 | > 14 | – | – | – | – | – | – | – | –
